Blank lines part the entries; values can stand above or below the compound they belong to.
Legend:
Mus musculus [1] = assay: Evaluated in vivo for their ability to decrease plasma glucose levels in diabetic C57BL/KsJ db/db mouse at a dose 50 mg/kg/day, *p indicates <0.05; type: functional
Method in brief: (§1)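 Diabetic db/db or ob/ob mice dosed orally once daily for 4 days. Plasma glucose and insulin reported as percent change from a vehicle-treated group. 4-6 mice per group. Significance set at p < 0.05 or p < 0.01 versus vehicle; NS means generally less than -15% change.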

[2] = target: T1, Tyrosine-protein phosphatase non-receptor type 1 (Rattus norvegicus) (UniProt P20417); assay: Inhibition of PTPase (PTP1B) activity in rat hepatic membrane at 50 uM concentration, using pNPP as the substrate; type: cell membranes; settings: Liver
T1 sequence (whole entry): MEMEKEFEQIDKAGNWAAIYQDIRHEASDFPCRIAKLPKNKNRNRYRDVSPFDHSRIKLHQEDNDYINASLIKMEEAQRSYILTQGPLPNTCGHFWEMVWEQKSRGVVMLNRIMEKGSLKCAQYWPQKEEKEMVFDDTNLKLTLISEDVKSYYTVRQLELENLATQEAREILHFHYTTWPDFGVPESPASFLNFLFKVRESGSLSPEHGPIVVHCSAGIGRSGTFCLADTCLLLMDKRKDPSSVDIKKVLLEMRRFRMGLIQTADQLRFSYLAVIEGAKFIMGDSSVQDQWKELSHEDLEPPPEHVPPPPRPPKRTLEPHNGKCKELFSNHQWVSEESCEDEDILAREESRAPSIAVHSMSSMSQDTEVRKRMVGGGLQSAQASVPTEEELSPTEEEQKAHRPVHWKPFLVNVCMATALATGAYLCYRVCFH
Method in brief: (§2)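 Liver membranes from male Sprague-Dawley rats (100-150 g), about 30 µg protein per well. Preincubated 10 min at 37 °C with compound in 1.25% DMSO in 50 mM HEPES pH 7.4. Then 6.33 mM pNPP for 30 min at 37 °C, stopped with NaOH. p-Nitrophenol read at 410 nm. Run in triplicate. Reported as percent of untreated control.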

[3] = target: T2, Tyrosine-protein phosphatase non-receptor type 1 (Mus musculus) (UniProt P35821); assay: In vivo ability to decrease plasma glucose levels in diabetic C57BL/KsJ ob/ob mouse at a dose 100 mg/kg/day; type: functional, organism-based; method in brief: as §1
T2 sequence (whole entry): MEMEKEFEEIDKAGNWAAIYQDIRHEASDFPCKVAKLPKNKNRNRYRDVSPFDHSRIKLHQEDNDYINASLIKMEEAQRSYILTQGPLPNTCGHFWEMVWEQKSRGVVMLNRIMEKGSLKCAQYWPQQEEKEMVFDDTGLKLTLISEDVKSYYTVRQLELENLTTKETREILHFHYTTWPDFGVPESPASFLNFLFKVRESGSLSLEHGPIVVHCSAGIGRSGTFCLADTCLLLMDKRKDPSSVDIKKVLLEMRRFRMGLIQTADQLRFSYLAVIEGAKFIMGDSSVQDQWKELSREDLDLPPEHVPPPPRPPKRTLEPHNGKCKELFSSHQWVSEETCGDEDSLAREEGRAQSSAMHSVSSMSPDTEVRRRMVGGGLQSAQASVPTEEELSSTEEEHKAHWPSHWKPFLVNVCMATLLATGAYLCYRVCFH

[4] = target: T2, Tyrosine-protein phosphatase non-receptor type 1 (Mus musculus); assay: Ability to decrease plasma insulin levels in mouse at a dose 100 mg/kg/day; type: functional, organism-based; method in brief: as §1
[5] = target: T3, Tyrosine-protein phosphatase non-receptor type 1 (Rattus norvegicus, UniProt P20417); assay: Inhibition of PTPase activity using recombinant r-PTP1B and IR-triphosphopeptide as substrate; ND is no data.
T3 sequence (P20417 whole entry): T1 sequence (whole entry)
Method in brief: (§3)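 Rat recombinant PTP1B in 33 mM TRIS-HCl, 2 mM EDTA, 50 mM β-mercaptoethanol, pH 7.4 (about 1000-2000 nmol/min/mg). Preincubated 10 min at 37 °C with or without compound in HEPES buffer pH 7.4. Released phosphate read by malachite green-ammonium molybdate at 650 nm against a phosphate standard. Quadruplicates. IC50 by four-parameter logistic fit.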

Mus musculus [6] = assay: Evaluated in vivo for their ability to decrease plasma glucose levels in diabetic C57BL/KsJ ob/ob mouse at a dose 20 mg/kg/day; **p indicates <0.01; type: functional
Method in brief: (§4)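 Mice dosed orally once daily for 4 days; plasma glucose and insulin measured and expressed as percent change versus a vehicle-treated group (mean ± SE, 4-6 mice/group). NS is generally less than -15% change. Significance is versus vehicle-treated mice.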

[7] = target: T1, Tyrosine-protein phosphatase non-receptor type 1 (Rattus norvegicus); assay: Inhibition of Protein-tyrosine phosphatase 1B activity in rat hepatic membrane at a concentration of 50 uM using pNPP as the substrate; type: cell membranes; settings: Liver; method in brief: as §2
Mus musculus [8] = assay: (§5) Evaluated in vivo for their ability to decrease plasma glucose levels in diabetic C57BL/KsJ ob/ob mouse at a dose 100 mg/kg/day; **p indicates <0.01; type: functional; method in brief: as §4
Mus musculus [9] = assay: Evaluated in vivo for their ability to decrease plasma glucose levels in diabetic C57BL/KsJ db/db mouse at a dose 100 mg/kg/day; *p indicates <0.05; type: functional; method in brief: as §4
Mus musculus [10] = assay: Evaluated for their ability to decrease plasma insulin level at a dose of 20 mg/kg/day; **p indicates <0.01; type: functional; method in brief: as §4
Mus musculus [11] = assay: Evaluated for their ability to decrease plasma insulin levels in mouse at a dose 100 mg/kg/day.; type: functional; method in brief: as §4
[12] = target: T1, Tyrosine-protein phosphatase non-receptor type 1 (Rattus norvegicus); assay: Inhibition of PTPase activity using recombinant Protein-tyrosine phosphatase 1B as the enzyme and IR-triphosphopeptide as substrate at 50 uM
Method in brief: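 Recombinant rat PTP1B (human 321-aa form assayed the same way), activity about 1000-2000 nmol/min/mg, preincubated with compound for 10 min at 37 °C in HEPES pH 7.4. The reaction is started with 50 µM triphosphorylated insulin receptor 1142-1153 dodecapeptide and run 30 min at 37 °C. Released phosphate read by malachite green-molybdate at 650 nm, in quadruplicate. Result is percent inhibition versus control.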

Mus musculus [13] = assay: Evaluated for their ability to decrease plasma insulin levels in mouse at a dose 100 mg/kg/day. **p indicates <0.01; type: functional; method in brief: as §4
[14] = target: T1, Tyrosine-protein phosphatase non-receptor type 1 (Rattus norvegicus); assay: Inhibition of PTPase activity using recombinant r-PTP1B as the enzyme and IR-triphosphopeptide as substrate at 50 uM; method in brief: as §3
Mus musculus [15] = assay: Evaluated in vivo for their ability to decrease plasma glucose levels in diabetic C57BL/KsJ db/db mouse at a dose 100 mg/kg/day *p indicates <0.05; type: functional; method in brief: as §1
[16] = target: T3, Tyrosine-protein phosphatase non-receptor type 1; assay: Inhibition of PTPase activity in rat hepatic membrane at a concentration of 50 uM using pNPP as the substrate; type: cell membranes, Liver; method in brief: as §2
Mus musculus [17] = assay: Evaluated in vivo for their ability to decrease plasma glucose levels in diabetic C57BL/KsJ ob/ob mouse at a dose 100 mg/kg/day. **p indicates <0.01; type: functional; method in brief: as §1
Mus musculus [18] = assay: Evaluated in vivo for their ability to decrease plasma glucose levels in diabetic C57BL/KsJ ob/ob mouse at a dose 100 mg/kg/day.,**p indicates <0.01; type: functional; method in brief: as §4
[19] = target: T4, Tyrosine-protein phosphatase non-receptor type 1 (Homo sapiens) (UniProt P18031); assay: % inhibition of PTPase activity, recombinant Protein Tyrosine Phosphatase 1b as the enzyme at a concentration 50 uM.; method in brief: as §3
T4 sequence (whole entry): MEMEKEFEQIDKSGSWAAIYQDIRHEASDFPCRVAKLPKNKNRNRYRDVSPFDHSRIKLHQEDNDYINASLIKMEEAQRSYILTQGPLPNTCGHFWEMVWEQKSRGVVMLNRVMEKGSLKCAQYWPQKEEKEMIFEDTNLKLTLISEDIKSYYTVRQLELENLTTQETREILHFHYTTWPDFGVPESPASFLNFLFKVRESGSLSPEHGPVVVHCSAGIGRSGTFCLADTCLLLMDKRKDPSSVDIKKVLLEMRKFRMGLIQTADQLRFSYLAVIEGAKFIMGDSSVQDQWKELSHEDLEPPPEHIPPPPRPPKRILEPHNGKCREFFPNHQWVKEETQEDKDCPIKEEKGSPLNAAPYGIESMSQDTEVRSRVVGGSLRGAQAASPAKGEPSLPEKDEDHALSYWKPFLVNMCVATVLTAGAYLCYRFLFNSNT

Mus musculus [20] = assay: Evaluated for their ability to decrease plasma insulin levels in mouse at a dose 100 mg/kg/day.,**p indicates <0.01; type: functional; method in brief: as §4
Mus musculus [21] = assay: Evaluated for their ability to decrease plasma insulin levels in mouse at a dose 100 mg/kg/day; **p indicates <0.01; type: functional; method in brief: as §4
Mus musculus [22] = assay: as §5; type: functional; method in brief: as §1; remark: listed apart in the source
Mus musculus [23] = assay: Evaluated in vivo for their ability to decrease plasma glucose levels in diabetic C57BL/KsJ db/db mouse at a dose 100 mg/kg/day; type: functional; method in brief: as §1
[24] = target: T3, Tyrosine-protein phosphatase non-receptor type 1; assay: Concentration required to inhibit PTPase activity, recombinant r-PTP1B as the enzyme at a concentration 2.5 uM.; method in brief: as §3

SMILES: CC/C(=C\Cn1oc(=O)[nH]c1=O)c1cccc(OCc2nc(-c3ccc(C(F)(F)F)cc3)oc2C)c1
Decrease (Mus musculus [6]): 32%
inhibition [7]: 57%
Decrease (Mus musculus [8]): 71%
Decrease (Mus musculus [9]): 63%
Decrease (Mus musculus [10]): 32%
Decrease (Mus musculus [11]): 80%
inhibition [12]: 90%

SMILES: CCCC/C(=C\Cn1oc(=O)[nH]c1=O)c1cccc(OCc2nc(-c3ccc(C(F)(F)F)cc3)oc2C)c1
Decrease (Mus musculus [18]): 61%
inhibition [14]: 1.9%
inhibition [19]: 1.4%
Decrease (Mus musculus [20]): 88%

SMILES: C/C(=C\Cn1oc(=O)[nH]c1=O)c1cccc(OCc2nc(-c3ccccc3)oc2C)c1 (stereo in doubt; 49)
Decrease (Mus musculus [21]): 76%
Decrease (Mus musculus [9]): 28%
Decrease (Mus musculus [22]): 39%

Continued, in another order:

inhibition [2]: 55%
Decrease [3]: Not significant
Decrease [4]: Not significant
IC50 [5]: Not significant
SMILES: C/C(=C/C=C/Cn1oc(=O)[nH]c1=O)c1cccc(OCc2nc(-c3ccccc3)oc2C)c1
Decrease (Mus musculus [1]): 19%

inhibition [14]: 7%
Inhibition % [16]: 71%
SMILES: C/C(=C\c1cccc(OCc2nc(-c3ccc(C(F)(F)F)cc3)oc2C)c1)Cn1oc(=O)[nH]c1=O
Decrease (Mus musculus [13]): 28%
Decrease (Mus musculus [15]): 36%
Decrease (Mus musculus [17]): 37%

inhibition [2]: 47%
Decrease [3]: Not significant
Decrease [4]: Not significant
IC50 [5]: Not significant
SMILES: Cc1oc(-c2ccc(OC(F)(F)F)cc2)nc1COc1cccc(C(C)CCn2oc(=O)[nH]c2=O)c1 (stereo unspecified)
Decrease (Mus musculus [23]): 41%

IC50 [24]: 25 µM
inhibition [2]: 62%
SMILES: C/C(=C\Cn1oc(=O)[nH]c1=O)c1cccc(OCC#Cc2cc(C(F)(F)F)cc(C(F)(F)F)c2)c1

Reference: ChEMBL document CHEMBL1132971, “New azolidinediones as inhibitors of protein tyrosine phosphatase 1B with antihyperglycemic properties” (J Med Chem, 2000)
